The record followed here is ChEMBL document CHEMBL1138098, “Novel 1,4-benzodiazepine-2,5-diones as Hdm2 antagonists with improved cellular activity” (Bioorg Med Chem Lett, 2006).

pIC50: −log10 of the molar value.

In general, pIC50 refers to the IC50 on a negative log10 scale, so that one unit is a factor of ten. High values mean a small IC50, low ones a large IC50.

For test [1], the system named is JAR. Description: Induction of PIG3 production in JAR cells at 1.1 uM. In kind it is functional, Homo sapiens. The essentials:
(§1)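 JAR cells were treated with compound at 1.1, 3.3, 10 or 30 μM. PIG-3 protein was measured by ELISA and normalized to cellular protein, reported as ng/mg.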

For test [2], the system named is JAR. Description: Induction of PIG3 production in JAR cells at 3.3 uM. In kind it is functional, Homo sapiens. In a few lines: as §1
Test [3] deals with JAR. Description: Induction of PIG3 production in JAR cells at 10 uM. Type of test: functional, Homo sapiens. In a few lines:
as §1

The test system of test [4] is JAR. Description: Induction of PIG3 production in JAR cells at 30 uM. In kind it is functional, Homo sapiens. The essentials:
as §1

Test [5] concerns the target E3 ubiquitin-protein ligase Mdm2 (Homo sapiens, UniProt Q00987). Description: Inhibition of p53-Hdm2 interaction by FP assay.

E3 ubiquitin-protein ligase Mdm2, sequence (Q00987 whole entry): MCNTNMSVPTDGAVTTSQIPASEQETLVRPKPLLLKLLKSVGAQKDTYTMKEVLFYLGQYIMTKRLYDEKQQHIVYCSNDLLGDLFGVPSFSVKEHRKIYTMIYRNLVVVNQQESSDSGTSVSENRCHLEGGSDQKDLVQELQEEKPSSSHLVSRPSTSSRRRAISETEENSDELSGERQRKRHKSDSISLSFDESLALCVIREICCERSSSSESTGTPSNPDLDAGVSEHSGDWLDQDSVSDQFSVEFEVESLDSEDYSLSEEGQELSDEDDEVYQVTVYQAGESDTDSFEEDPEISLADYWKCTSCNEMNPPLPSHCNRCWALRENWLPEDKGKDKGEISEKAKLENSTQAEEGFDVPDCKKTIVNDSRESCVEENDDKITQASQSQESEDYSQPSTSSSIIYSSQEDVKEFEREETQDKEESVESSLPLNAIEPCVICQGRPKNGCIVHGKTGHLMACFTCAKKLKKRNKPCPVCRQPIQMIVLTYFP

For `CC(c1ccc(Cl)cc1N)N1C(=O)c2cc(I)ccc2N(CCCCC(=O)O)C(=O)[C@@H]1c1ccc(Cl)cc1` (stereo not given in full), the Activity was determined as 44 ng/mg with JAR [1] and 77 ng/mg in the test on JAR [2].
With `Nc1cc(Cl)ccc1CN1C(=O)c2cc(I)ccc2N(CCCCC(=O)O)C(=O)[C@@H]1c1ccc(Cl)cc1`, the Activity worked out at 47 ng/mg in the test on JAR [1], 74 ng/mg with JAR [2] and 196 ng/mg in the test on JAR [3].
As for `C[C@H](c1cc(O)c(Cl)cc1N)N1C(=O)c2cc(I)ccc2N(CCN2CCOCC2)C(=O)[C@@H]1c1ccc(Cl)cc1`, the figures for the Activity in the test on JAR [1], in the test on JAR [2] and in the test on JAR [3] were 34 ng/mg, 54 ng/mg and 111 ng/mg, respectively.
For `COCCOCCN1C(=O)[C@H](c2ccc(Cl)cc2)N([C@H](C)c2ccc(Cl)cc2N)C(=O)c2cc(I)ccc21`, the values for the Activity in the test with JAR [1], in the test with JAR [2] and in the test on JAR [3] were 78 ng/mg, 218 ng/mg and 375 ng/mg, respectively.
For `C[C@H](c1cc(F)c(Cl)cc1N)N1C(=O)c2cc(I)ccc2N(CCN2CCOCC2)C(=O)[C@@H]1c1ccc(Cl)cc1`, the Activity in the test with JAR [1] turned out to be 37 ng/mg; in the test with JAR [2], 110 ng/mg; with JAR [3], 313 ng/mg.
Take `CN(C)CCCN1C(=O)[C@H](c2ccc(Cl)cc2)N(Cc2ccc(Cl)cc2N)C(=O)c2cc(I)ccc21`: the Activity is 36 ng/mg with JAR [1], 68 ng/mg in the test with JAR [2] and -92 ng/mg in the test with JAR [3].
For `C[C@H](c1ccc(Cl)cc1N)N1C(=O)c2cc(I)ccc2N(CCN2CCOCC2)C(=O)[C@@H]1c1ccc(Cl)cc1`, the Activity is listed as 79 ng/mg with JAR [1], 234 ng/mg in the test with JAR [2] and 395 ng/mg in the test with JAR [3].
Regarding `CN(C)CCCCN1C(=O)[C@H](c2ccc(Cl)cc2)N(Cc2ccc(Cl)cc2N)C(=O)c2cc(I)ccc21`, the Activity in the test with JAR [1] is given as 32 ng/mg; with JAR [2] it was 79 ng/mg; in the test with JAR [3] it was -136 ng/mg.
Turning to `CC(c1ccc(Cl)cc1)N1C(=O)c2cc(I)ccc2N(CCCCC(=O)O)C(=O)[C@@H]1c1ccc(Cl)cc1` (stereo not given in full), the Activity came to 60 ng/mg with JAR [1], 79.7 ng/mg in the test with JAR [2], 208.7 ng/mg with JAR [3] and 484.3 ng/mg in the test on JAR [4].
`CN1CCN(CCCCN2C(=O)[C@H](c3ccc(Cl)cc3)N(Cc3ccc(Cl)cc3N)C(=O)c3cc(I)ccc32)CC1`: the Activity in the test with JAR [1] was determined as 43 ng/mg; in the test on JAR [2], 125 ng/mg; in the test on JAR [3], 32 ng/mg.
On to `Nc1cc(Cl)ccc1CN1C(=O)c2cc(I)ccc2N(CCCN2CCOCC2)C(=O)[C@@H]1c1ccc(Cl)cc1`, for which the Activity is listed as 55 ng/mg in the test on JAR [1], 184 ng/mg in the test on JAR [2] and 375 ng/mg in the test on JAR [3].
Turning to `C=CCOc1cc(Cl)ccc1CN1C(=O)c2cc(I)ccc2N(CCOCCOC)C(=O)[C@@H]1c1ccc(Cl)cc1`, the pIC50 in test [5] is < 4.90.
For the compound `CN1CCN(CCCN2C(=O)[C@H](c3ccc(Cl)cc3)N(Cc3ccc(Cl)cc3N)C(=O)c3cc(I)ccc32)CC1`, the results for the Activity in the test with JAR [1], in the test on JAR [2] and in the test on JAR [3] were 57 ng/mg, 198 ng/mg and 385 ng/mg, respectively.
As to `COCCOCCN1C(=O)[C@H](c2ccc(Cl)cc2)N(Cc2ccc(Cl)cc2O)C(=O)c2cc(I)ccc21`, the values for the Activity in the test with JAR [1], in the test with JAR [2] and in the test with JAR [3] were 62.3 ng/mg, 74 ng/mg and 99 ng/mg, respectively.
